S100A4 inh HTS – S100A4-myosin IIA interaction inhibition | 360,000 tested, 0.14% active | S100A4/TAMRA-MyoIIA peptide fluorescence polarization | P26447 | inhibition, % at 10.7 µM;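 active means mean inhibition of at least 70% across replicates, with every replicate also reaching that level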
Target sequence (P26447 whole entry, looked up): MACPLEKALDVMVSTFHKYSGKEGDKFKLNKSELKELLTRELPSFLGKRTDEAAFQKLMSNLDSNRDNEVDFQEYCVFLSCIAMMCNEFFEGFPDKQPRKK
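Assay system: human S100A4 monomer with TAMRA-labelled myosin IIA peptide / Buffer or medium: Calcium-containing HEPES buffer, pH 7.2 / Reagent: TAMRA-labelled myosin IIA heavy-chain peptide probe, 5 nM / Compound: one dose per compound / Timing: polarization read 5 min after assay mix addition, stable 5–60 min / Benchmarks: neutral control DMSO, positive control TFP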
PKA-R2B activ – PKA-R2B complex activation; P22694+P31323; PKA-R2B holoenzyme dissociation, Cy5-IP20 fluorescence polarization; R2B truncated from residue 108, S112A mutant; 0% DMSO only, 100% 113 µM cGMP; activation, % at 11.4 µM; 340,000 tested, 0.079% active;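 active means activation above a cutoff set at the mean over all compounds plus 3 SD, cut at about 18% in these data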;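 further: higher means more holoenzyme dissociation and a rise in polarization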
SIRT5 block – inhibitors of human sirtuin-5 desuccinylase; Q9NXA8; Purified SirT5, succinyl-peptide AMC, trypsin-coupled fluorescence; inhibition, % at 15 µM; 330,000 tested, 1.1% active; AID 652115; in the data active means inhibition above about 15%
Target sequence (Q9NXA8 whole entry, looked up): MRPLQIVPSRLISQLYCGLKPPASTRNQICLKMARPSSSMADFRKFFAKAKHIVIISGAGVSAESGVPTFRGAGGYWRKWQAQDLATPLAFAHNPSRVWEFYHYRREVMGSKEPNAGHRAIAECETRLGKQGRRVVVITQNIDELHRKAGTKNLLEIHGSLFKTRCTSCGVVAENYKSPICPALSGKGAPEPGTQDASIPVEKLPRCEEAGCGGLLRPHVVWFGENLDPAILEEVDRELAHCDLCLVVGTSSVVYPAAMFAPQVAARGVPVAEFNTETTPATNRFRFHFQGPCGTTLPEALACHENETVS
CRFBP-R2 block – antagonists of CRF-binding protein/CRF-R2 receptor complex; HEK293 CRF-R2/CRF-BP, CRF-induced calcium fluorescence; inhibition, % at 11.8 µM; 350,000 tested, 0.59% active; AID 588475;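 active means inhibition of the ligand-induced calcium signal above about 50% at the single tested concentration, limit read from the data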
PKA-R1A activ – activators of PKA-R1A complex; PKA-R1A dissociation, Cy5-IP20 fluorescence polarization; scaled: DMSO 0%, 113 µM cGMP 100%; activation, % at 11.4 µM; 340,000 tested, 0.083% active; AID 504707;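 active means percent activation above the mean of all tested compounds plus 3 SD, cut at about 19% in these data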;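 further: higher means more PKAc released from R1A so a rise in polarization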
Each line names hits and unclear results; the compound was inactive in the other large screens. In the library only some 1.5% were active in any assay of this set; here they are far more common.

Cc1ccc(Oc2ccc(C(=O)NCc3ccncc3)cc2)cc1	CRFBP-R2 block 79 (no result: SIRT5 block)
NC(=O)NCC#Cc1ccc2c(c1)[C@]1(C(=O)N2)[C@H](c2ccccc2OCCO)N2[C@H](c3ccccc3)[C@H](c3ccccc3)OC(=O)[C@H]2[C@@H]1C(=O)N1CCN(c2ncccn2)CC1	SIRT5 block 21 (no result: PKA-R2B activ, CRFBP-R2 block, PKA-R1A activ)
CCC(=O)Nc1ccc(NC(=O)c2oc3ccccc3c2C)cc1	CRFBP-R2 block 98.2
Cc1ccc(C(=O)N2CCOCC2)cc1[N+](=O)[O-]	none (no result: S100A4 inh HTS, SIRT5 block)
O=C(c1cccc(F)c1)N1CCCCN2[C@@H](CO)[C@H](c3ccc(/C=C/c4ccccc4)cc3)[C@@H]2C1	none (no result: PKA-R2B activ, CRFBP-R2 block, PKA-R1A activ)
CCCNC(=O)N1C[C@H]2[C@@H](c3ccccc31)[C@@H](CO)N2C(=O)Nc1ccc(F)cc1	none (no result: PKA-R2B activ, CRFBP-R2 block, PKA-R1A activ)
COc1ccc(Cl)cc1NC(=O)CCN1CCN(Cc2ccccc2)CC1	SIRT5 block 22
COC(=O)[C@@H]1[C@@H](CO)[C@@H]2Cn3c(ccc(-c4ccccc4F)c3=O)[C@@H]2N1C(=O)c1ccccn1	none (no result: PKA-R2B activ, CRFBP-R2 block, PKA-R1A activ)
O=C(C[C@H]1C/C=C\C[C@@H](Cc2ccc(F)cc2)C(=O)O[C@H](c2ccccc2)CNC1=O)NCCO	CRFBP-R2 block 84 (no result: SIRT5 block)
O=C1CC(O)(C(F)(F)F)Oc2c1ccc1ccccc21 (stereo not drawn)	CRFBP-R2 block 65
COc1ccc(C(=O)NC(=S)Nc2ccc(CN3CCOCC3)cc2)cc1Br	SIRT5 block 15.7
O=C(NCCc1ccc(Cl)cc1)c1ccc(NC2=NC3CS(=O)(=O)CC3S2)cc1 (stereo not drawn)	none
COc1cc2[nH]c(=O)n(CCC(=O)NC3CCCC3)c(=O)c2cc1OC	none (no result: S100A4 inh HTS, SIRT5 block)
CC(=O)c1cccc(Nc2cc(C)nc3c(C)cccc23)c1	CRFBP-R2 block 109
O=C(c1ccc([N+](=O)[O-])cc1)N(c1ccccn1)c1ccccn1	SIRT5 block 20
O=C1Nc2ccccc2C(=O)N2[C@H](c3ccccc3)[C@@H]3C(=O)N(Cc4ccccc4)C(=O)[C@@H]3[C@H]12	SIRT5 block 16
Cc1ccc(NC(=O)CN2C(=O)N/C(=C/c3cc(C)n(-c4cccc(C(=O)O)c4)c3C)C2=O)cc1	SIRT5 block 19
CC1(C)CC(=O)C(N=Nc2ccc(F)cc2)=C(O)C1	SIRT5 block 30
O=S1(=O)CCN(Cc2ccc(Cl)c(Cl)c2)CC1	none (no result: S100A4 inh HTS, SIRT5 block)
O=C(Nc1ccc(C(=O)N2CCCC2)cc1)C1CCCCC1	none
Cc1ccc(S(=O)(=O)N(C)C[C@@H]2OCCCC[C@H](C)Oc3ccc(NC(=O)Cc4ccccc4)cc3C(=O)N([C@@H](C)CO)C[C@H]2C)cc1	none (no result: PKA-R2B activ, CRFBP-R2 block, PKA-R1A activ)
C[C@@H]1CN([C@H](C)CO)C(=O)c2cc(NS(=O)(=O)c3ccc(F)cc3)ccc2O[C@@H](C)CCCCO[C@@H]1CN(C)S(=O)(=O)c1ccc(Cl)cc1	SIRT5 block 25.5 (no result: PKA-R2B activ, CRFBP-R2 block, PKA-R1A activ)
O=C(NCC[C@H]1CC[C@H](NS(=O)(=O)c2ccccc2)[C@H](CO)O1)c1ccccc1F	none (no result: PKA-R2B activ, CRFBP-R2 block, PKA-R1A activ)
COc1ccc(NC(=O)Nc2ccc3c(c2)[C@@H]2C[C@@H](CC(=O)NCc4ccc5c(c4)OCO5)O[C@H](CO)[C@@H]2O3)cc1	none (no result: PKA-R2B activ, CRFBP-R2 block, PKA-R1A activ)
CCOC(=O)c1c(C)[nH]c(C)c1C(=O)COC(=O)c1cc(OC)c(OC)cc1OC	SIRT5 block 19
N#C/C(=C\c1ccc([N+](=O)[O-])cc1)c1ccccn1	none
CC(=O)C1=C(O)C(=O)N(c2ccccn2)C1c1ccc(C)cc1 (stereo not drawn)	none
COCCCNc1nc2cc(OC)c(OC)cc2c2nc(-c3ccccc3)nn12	SIRT5 block 21
CC[n+]1ccccc1/C=C/c1ccc(N(C)C)cc1	none (no result: SIRT5 block)
